Reference: ChEMBL document CHEMBL5724801, “EUbOPEN Chemogenomics Library - Multiplex” (2024)
Several values for one entry are separate records, joined by “and”; a condition that tells them apart may be missing. Equal entries are not always repeated.

The molecules below were run on Fibroblast (assay: Multiplex assay against human fibroblast). Details: 12 h, 1 µM, compound concentration 1 uM.
Type: toxicity, cell-based
Summary of the method: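 At seeding, live cells were stained with Hoechst33342, BioTracker Green Microtubule Cytoskeleton Dye, MitoTracker Red and Annexin V Alexa Fluor 680. After compound addition they were imaged on a CQ1 microscope at 37°C and 5% CO2, and CellPathfinder machine-learning gating sorted them into Hoechst high-intensity objects or normal cells, with normal cells further split into healthy, pyknosed or fragmented nuclei and pyknosed cells into mitotic or apoptotic. Tubulin, mitochondrial-mass and membrane-permeability phenotypes are given as per cents of cells with healthy nuclei.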

Row | Compound | Population Apoptotic (%) | Population Fragmented Nuclei (%) | Population Healthy Nuclei (%) | Population Hoechst High Intensity Objects (%) | Population Mitotic Cells (%) | Population Normal (%) | Population Pyknosed Nuclei (%) | Population Tubulin-Different-Phenotype (%) | Total Cell Count | Population Membrane Permeable-Phenotype (%)
1 | C[C@@H]1CN(Cc2ccc(F)cc2)CCN1C(=O)COc1ccc(Cl)cc1NC(N)=O [BX 471 FREE BASE] | 23% and 38% | 10% and 26% | 73% and 47% | 3% and 7% | 76% and 61% | 96% and 92% | 15% and 26% | 35% and 48% | 138 and 182 | –
2 | CC(C)C[C@H](NC(=O)c1cc2ccccc2s1)C(=O)N1CCN(C(=O)[C@H](CO)NS(=O)(=O)c2ccc(Cl)cc2Cl)CC1 | – | 14.47% and 9.24% | 51.57% and 56.52% | 0% | 88.89% and 55.56% | 100% | 33.96% and 34.24% | 35.37% and 45.19% | 159 and 184 | 7.32% and 5.77%

Same assay, conditions: 12 h, 1 µM, compound concentration 1 uM

Row | Compound | Population Mitochondria Different-Phenotype (%)
3 | CC(C)C[C@H](NC(=O)c1cc2ccccc2s1)C(=O)N1CCN(C(=O)[C@H](CO)NS(=O)(=O)c2ccc(Cl)cc2Cl)CC1 | 17.07% and 18.27%

Same assay, conditions: 12 h, 10 µM, compound concentration 10 uM

Row | Compound | Population Apoptotic (%) | Population Fragmented Nuclei (%) | Population Healthy Nuclei (%) | Population Hoechst High Intensity Objects (%) | Population Mitotic Cells (%) | Population Normal (%) | Population Pyknosed Nuclei (%) | Population Tubulin-Different-Phenotype (%) | Total Cell Count | Population Membrane Permeable-Phenotype (%)
4 | C[C@@H]1CN(Cc2ccc(F)cc2)CCN1C(=O)COc1ccc(Cl)cc1NC(N)=O [BX 471 FREE BASE] | 38% and 40% | 27% and 36% | 45% and 27% | 7% and 11% | 61% and 60% | 92% and 88% | 26% and 35% | 81% and 77% | 240 and 126 | –
5 | CC(C)C[C@H](NC(=O)c1cc2ccccc2s1)C(=O)N1CCN(C(=O)[C@H](CO)NS(=O)(=O)c2ccc(Cl)cc2Cl)CC1 | 10.29% and 22.73% | 17.22% and 7.1% | 45% and 56.83% | 0% | 89.71% and 77.27% | 100% | 37.78% and 36.07% | 81.48% and 96.15% | 180 and 183 | 19.75% and 36.54%

Same assay, conditions: 12 h, 10 µM, compound concentration 10 uM

Row | Compound | Population Mitochondria Different-Phenotype (%)
6 | CC(C)C[C@H](NC(=O)c1cc2ccccc2s1)C(=O)N1CCN(C(=O)[C@H](CO)NS(=O)(=O)c2ccc(Cl)cc2Cl)CC1 | 58.02% and 50.96%

Same assay, conditions: 24 h, 1 µM, compound concentration 1 uM

Row | Compound | Population Apoptotic (%) | Population Fragmented Nuclei (%) | Population Healthy Nuclei (%) | Population Hoechst High Intensity Objects (%) | Population Mitotic Cells (%) | Population Normal (%) | Population Pyknosed Nuclei (%) | Population Tubulin-Different-Phenotype (%) | Total Cell Count | Population Membrane Permeable-Phenotype (%)
7 | C[C@@H]1CN(Cc2ccc(F)cc2)CCN1C(=O)COc1ccc(Cl)cc1NC(N)=O [BX 471 FREE BASE] | 52% and 51% | 13% and 20% | 74% and 52% | 0% and 6% | 47% and 48% | 99% and 93% | 11% and 27% | 33% and 52% | 147 and 160 | –
8 | CC(C)C[C@H](NC(=O)c1cc2ccccc2s1)C(=O)N1CCN(C(=O)[C@H](CO)NS(=O)(=O)c2ccc(Cl)cc2Cl)CC1 | – | 15.79% and 9.14% | 54.39% and 66.29% | 0% | 96.08% and 48.84% | 100% | 29.82% and 24.57% | 45.16% and 50% | 171 and 175 | 9.68% and 7.76%

Same assay, conditions: 24 h, 1 µM, compound concentration 1 uM

Row | Compound | Population Mitochondria Different-Phenotype (%)
9 | CC(C)C[C@H](NC(=O)c1cc2ccccc2s1)C(=O)N1CCN(C(=O)[C@H](CO)NS(=O)(=O)c2ccc(Cl)cc2Cl)CC1 | 10.75% and 17.24%

Same assay, conditions: 24 h, 10 µM, compound concentration 10 uM

Row | Compound | Population Apoptotic (%) | Population Fragmented Nuclei (%) | Population Healthy Nuclei (%) | Population Hoechst High Intensity Objects (%) | Population Mitotic Cells (%) | Population Normal (%) | Population Pyknosed Nuclei (%) | Population Tubulin-Different-Phenotype (%) | Total Cell Count | Population Membrane Permeable-Phenotype (%)
10 | C[C@@H]1CN(Cc2ccc(F)cc2)CCN1C(=O)COc1ccc(Cl)cc1NC(N)=O [BX 471 FREE BASE] | 43% and 46% | 28% and 34% | 43% and 36% | 4% and 8% | 56% and 53% | 95% and 91% | 28% and 29% | 75% and 89% | 225 and 118 | –
11 | CC(C)C[C@H](NC(=O)c1cc2ccccc2s1)C(=O)N1CCN(C(=O)[C@H](CO)NS(=O)(=O)c2ccc(Cl)cc2Cl)CC1 | 22.58% and 46.67% | 11.67% and 8.33% | 71.11% and 66.67% | 0% | 77.42% and 53.33% | 100% | 17.22% and 25% | 89.84% and 96.67% | 180 | 19.53% and 8.33%

Same assay, conditions: 24 h, 10 µM, compound concentration 10 uM

Row | Compound | Population Mitochondria Different-Phenotype (%)
12 | CC(C)C[C@H](NC(=O)c1cc2ccccc2s1)C(=O)N1CCN(C(=O)[C@H](CO)NS(=O)(=O)c2ccc(Cl)cc2Cl)CC1 | 49.22% and 55.83%

Same assay, conditions: 48 h, 1 µM, compound concentration 1 uM

Row | Compound | Population Apoptotic (%) | Population Fragmented Nuclei (%) | Population Healthy Nuclei (%) | Population Hoechst High Intensity Objects (%) | Population Mitotic Cells (%) | Population Normal (%) | Population Pyknosed Nuclei (%) | Population Tubulin-Different-Phenotype (%) | Total Cell Count | Population Mitochondria Different-Phenotype (%)
13 | C[C@@H]1CN(Cc2ccc(F)cc2)CCN1C(=O)COc1ccc(Cl)cc1NC(N)=O [BX 471 FREE BASE] | 55% and 63% | 16% and 31% | 67% and 55% | 5% | 45% and 36% | 94% and 97% | 15% and 13% | 40% and 54% | 138 and 172 | –
14 | CC(C)C[C@H](NC(=O)c1cc2ccccc2s1)C(=O)N1CCN(C(=O)[C@H](CO)NS(=O)(=O)c2ccc(Cl)cc2Cl)CC1 | – | 10.05% and 9.68% | 78.84% and 78.49% | 0% | 85.71% and 50% | 100% | 11.11% and 11.83% | 33.56% and 65.07% | 189 and 186 | 12.75% and 8.22%

Same assay, conditions: 48 h, 10 µM, compound concentration 10 uM

Row | Compound | Population Apoptotic (%) | Population Fragmented Nuclei (%) | Population Healthy Nuclei (%) | Population Hoechst High Intensity Objects (%) | Population Mitotic Cells (%) | Population Normal (%) | Population Pyknosed Nuclei (%) | Population Tubulin-Different-Phenotype (%) | Total Cell Count | Population Membrane Permeable-Phenotype (%)
15 | C[C@@H]1CN(Cc2ccc(F)cc2)CCN1C(=O)COc1ccc(Cl)cc1NC(N)=O [BX 471 FREE BASE] | 58% and 41% | 31% and 42% | 49% and 42% | 7% and 6% | 41% and 58% | 92% and 93% | 18% and 14% | 77% and 91% | 234 and 122 | –
16 | CC(C)C[C@H](NC(=O)c1cc2ccccc2s1)C(=O)N1CCN(C(=O)[C@H](CO)NS(=O)(=O)c2ccc(Cl)cc2Cl)CC1 | 38.89% and 56.52% | 11.45% and 11.37% | 77.71% and 77.73% | 0% | 61.11% and 43.48% | 100% | 10.84% and 10.9% | 82.17% and 96.34% | 166 and 211 | 6.2% and 8.54%

Same assay, conditions: 48 h, 10 µM, compound concentration 10 uM

Row | Compound | Population Mitochondria Different-Phenotype (%)
17 | CC(C)C[C@H](NC(=O)c1cc2ccccc2s1)C(=O)N1CCN(C(=O)[C@H](CO)NS(=O)(=O)c2ccc(Cl)cc2Cl)CC1 | 39.53% and 48.78%
